# GPR7 antag: GPR7 receptor antagonists, primary screen, cell-based, fluorescence, single concentration; Neuropeptides B/W receptor type 1 (Homo sapiens), P48145; GPR7-expressing cells, fluorescence antagonist assay; inhibition, % at 4.4 µM; actives 1.1% (n = 290,000); in the data active means inhibition above about 16%, passing the limit was not always enough;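 further: cells stimulated with the agonist NPW; 0% = agonist with vehicle and 100% = vehicle without agonist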
# CHO parental Ca: ATP-evoked calcium signal inhibitors, parental CHO, primary screen, counter-screen for OX1R antagonist project, cell-based, fluorescence, Fluo-8 calcium dye. parental CHO-K1, ATP-induced calcium, Fluo-8 fluorescence. inhibition, % at 5.6 µM. actives 0.63% (n = 330,000). AID 463079, 2010;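 active means inhibition above that plate's mean sample inhibition plus 3 SD, cut at about 26% in these data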;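 further: 0% = ATP-challenged DMSO wells and 100% = DMSO wells without ATP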
#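 material = parental CHO cells | also added = ATP as calcium-mobilizing challenge | dosing = single point at 5.6 µM | detection = intracellular calcium via Fluo-8 no-wash fluorescent dye | read-out = % inhibition | benchmarks = low control ATP plus DMSO, high control DMSO only | repeats = one well per compound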
# OX1R antag-1: antagonists of human orexin 1 receptor (OX1R) | Orexin/Hypocretin receptor type 1 (Homo sapiens), O43613 | AID 485270, 2010 | OX1R-expressing cells, FRET antagonist read-out | actives 1.8% (n = 330,000) | inhibition, % at 6.6 µM; in the data active means inhibition mostly above about 38%, no sharp cut-off; inactive means mostly below about 40%;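 further: 0% = agonist challenge alone and 100% = reference antagonist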
# Target sequence (O43613 whole entry, looked up): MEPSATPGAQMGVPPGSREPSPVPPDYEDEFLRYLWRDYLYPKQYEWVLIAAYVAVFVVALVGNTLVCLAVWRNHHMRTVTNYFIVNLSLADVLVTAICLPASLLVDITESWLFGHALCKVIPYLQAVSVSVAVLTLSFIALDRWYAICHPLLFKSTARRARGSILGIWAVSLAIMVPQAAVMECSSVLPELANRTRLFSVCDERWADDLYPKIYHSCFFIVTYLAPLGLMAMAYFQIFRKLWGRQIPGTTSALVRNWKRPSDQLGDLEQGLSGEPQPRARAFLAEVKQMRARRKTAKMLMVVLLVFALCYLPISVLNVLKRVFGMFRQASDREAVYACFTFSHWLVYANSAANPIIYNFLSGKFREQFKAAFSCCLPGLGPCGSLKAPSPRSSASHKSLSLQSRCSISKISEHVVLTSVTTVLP
# TAAR1 ag: human TAAR1 agonists, primary screen, Fluo-8 calcium fluorescence, CHO RD-HGA16 cells; Trace amine-associated receptor 1 (Homo sapiens), Q96RJ0; vehicle wells 0%, saturating PEA agonist 100%; activation, % at 3 µM; actives 0.99% (n = 360,000); AID 624467, 2012;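 active means activation above the mean activation of all test compounds in the run plus 3 SD, cut at about 38% in these data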
#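 Assay system: CHO-derived RD-HGA16 cells with stable Gα16 and human TAAR1; timing: 17-24 h seeding, 75 min 37 °C dye, 30 min RT; read-out: % activation from peak over basal fluorescence ratio, DMSO-to-PEA scaled; measured by: kinetic Fluo-8 calcium fluorescence; benchmarks: low control DMSO, high control PEA (EC100); doses: 3 µM single concentration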
# TAAR1 antagonist: human TAAR1 antagonists, primary screen, Fluo-8 calcium fluorescence, CHO RD-HGA16 cells | Trace amine-associated receptor 1 (Homo sapiens), Q96RJ0 | antagonist | inhibition, % at 3 µM | actives 1.5% (n = 360,000);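 active means inhibition above a per-plate cutoff, the mean inhibition of test compounds on that plate plus 3 SD, cut at about 49% in these data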;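 further: 0% = DMSO plus EC80 beta-PEA response and 100% = DMSO alone without agonist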
#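 Material: CHO RD-HGA16 cells bearing hTAAR1; compound dosing: one-point dosing, 3 µM nominal final; schedule: dye loading 75 min at 37 °C, then 30 min room temperature; measured by: calcium fluorescence with Fluo-8; control set: vehicle and agonist controls; replication: n of 1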
# OX1R antag-2: OX1R (HCRTR1) antagonists, primary screen, fluorescence, CHO/OX1R cells, Fluo-8 calcium, orexin A; Orexin/Hypocretin receptor type 1 (Homo sapiens), O43613; Fluo-8 calcium fluorescence; actives 0.43% (n = 330,000); AID 434989, 2010; inhibition, % at 5 µM;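 active means inhibition above its plate's threshold, mean inhibition of all tested compounds on the plate plus 3 SD, cut at about 37% in these data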;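 further: 0% = orexin A challenge wells and 100% = SB-334867-A antagonist wells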
# TAAR1 nonsel count: nonselective antagonists in TAAR1 counter-screen cells, counter-screen for hTAAR1 antagonist project, cell-based, fluorescence, calcium | counterscreen cell line, antagonist mode | inhibition, % at 3 µM | AID 651780, 2012 | actives 77% (n = 2,400) | shares compounds with TAAR1 antagonist; in the data active means inhibition above about 22%;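 further: CHO-Ga16 host cells stimulated with ATP at an EC80 level; 0% = agonist EC80 plus vehicle and 100% = vehicle without agonist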
# TAAR1 ant conf: human TAAR1 antagonists, retest of hits, confirmation, cell-based, fluorescence | shares compounds with TAAR1 antagonist | TAAR1-expressing cells, fluorescence antagonist read-out | inhibition, % at 3 µM | actives 40% (n = 2,400) | AID 651785, 2012; in the data active means inhibition above about 49%;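 further: CHO-Ga16 host cells challenged with agonist PEA near its EC80; 0% = agonist at EC80 plus vehicle and 100% = vehicle with no agonist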
# Ga16 nonsel ag: calcium activation in Ga16-expressing cells, counter-screen for TAAR1 antagonist project, cell-based, fluorescence; AID 651953, 2012; actives 18% (n = 2,400); agonist counterscreen; shares compounds with TAAR1 antagonist; activation, % at 3 µM; in the data active means activation above about 12%;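 further: 0% = vehicle wells and 100% = saturating stimulus response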
# TAAR1 ag count: TAAR1 activation by candidate antagonists – cell-based, fluorescence, counter-screen for TAAR1 antagonist project | shares compounds with TAAR1 antagonist | hTAAR1 cell line, agonist mode | activation, % at 3 µM | actives 2% (n = 2,400); in the data active means activation above about 37%;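 further: CHO cells stably expressing TAAR1 with calcium dye readout; 0% = DMSO vehicle and 100% = full agonist response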
# * marks the source's active call; other numbers are inactive results; . = no result given. Shown are actives, neighbours in structure and some others; about 4.5% of the full set was active somewhere.
SMILES,GPR7 antag,CHO parental Ca,OX1R antag-1,TAAR1 ag,TAAR1 antagonist,OX1R antag-2,TAAR1 nonsel count,TAAR1 ant conf,Ga16 nonsel ag,TAAR1 ag count
CC(C)(C)OC(=O)N1CCC(C(=O)Nc2cccc(C(=O)NCCCc3ccccc3)c2)CC1,.,.,.,19,48,.,.,.,.,.
CCOc1ccc(C(C(=O)NCC2CCCO2)N(C(=O)c2snc(C(N)=O)c2N)c2cccc(F)c2)cc1 (stereo not drawn),-1,-13,13,17,56*,-8,28*,50*,10,23
CC(C)CCNC(=O)CCS(=O)(=O)c1cccc2nonc12,-6,12,48,2,-7,5,.,.,.,.
CN(C)CCCNC(=O)c1c(N)[nH]c(C(=O)c2ccc(Br)cc2)c1-c1ccc(Br)cc1,.,.,.,2,-14,.,.,.,.,.
Cc1cccc(NC(=O)c2cccc(N3C(=O)C4C5C=CC(C6CC56)C4C3=O)c2)c1 (stereo not drawn),-13,2,6,8,58*,-17,35*,38,10,7
CC1(C(=O)NS(=O)(=O)c2ccccc2C(F)(F)F)CCN1C(=O)C1CCCCC1 (stereo not drawn),.,.,.,1,-14,.,.,.,.,.
COc1ccc(-n2nc(C(=O)NCC(=O)N3CCN(c4ccccc4)CC3)c3ccccc3c2=O)cc1OC,-11,-20,17,8,36,-39,.,.,.,.
COc1ccccc1Nc1nnc(SCc2cc(=O)n3cc(C)ccc3n2)s1,-10,-13,19,16,69*,-15,30*,45,9,7
COc1ccc2oc(C(=O)OC(C)C(=O)NCc3ccccc3)c(C)c2c1 (stereo not drawn),.,-35,6,0,-2,-33,.,.,.,.
COc1ccc(CCN(C(=O)c2snc(C(N)=O)c2N)C(C(=O)NCC2CCCO2)c2ccc(F)cc2)cc1OC (stereo not drawn),-20,.,.,23,58*,.,31*,44,9,10
N#Cc1cc(C#N)c(N2CCN(c3cccc(Cl)n3)CC2)nc1N,18,-13,13,32,58*,-24,34*,49*,19*,24
COc1cc(/C=N\NC(=O)c2ccc(-c3ccccc3)cc2)cc(OC)c1OC(C)=O,-29,.,.,8,61*,.,29*,38,8,3
COc1ccc(C(=O)Oc2ccc[nH]c2=O)cc1,5,5,11,6,4,-12,.,.,.,.
COc1cc2c(cc1NC(=O)c1ccccc1F)CCCC2,-5,-3,21,1,-30,-23,.,.,.,.
CCN(C[C@H]1N[C@@](CC)(C(=O)OC)[C@H]2C(=O)N(Cc3ccccc3)C(=O)[C@@H]12)C(=O)c1ccccc1,.,-17,-2,17,50*,-32,25*,43,11,12
CC(C)N=C1SC(CC(=O)Nc2ccccc2)C(=O)N1C(C)C (stereo not drawn),-13,-7,7,16,57*,-39,35*,47,7,9
COc1ccccc1/C=C/C(=O)Nc1cccc(S(=O)(=O)N2CCOCC2)c1,.,-22,10,9,59*,-5,24*,45,5,3
COC(=O)C1=C(C)N(Cc2ccc(F)cc2)C(=S)NC1c1cccc(OC)c1 (stereo not drawn),.,.,.,-1,57*,.,24*,41,2,3
COC(=O)c1ccc(-c2ccc(/C=N/N3C(=O)C4C5C=CC(C6CC56)C4C3=O)o2)cc1 (stereo not drawn),-13,-6,9,18,62*,0,27*,41,10,13
O=C(COC(=O)c1c2c(nc3ccccc13)CCCC2)c1cccs1,-4,-21,53,6,53*,-26,26*,36,2,1
CCN(CC)S(=O)(=O)c1ccc2[nH]cc(C(=O)NCCC3=CCCCC3)c(=O)c2c1,-2,7,21,11,67*,18,32*,33,6,5
O=C(CCc1ccc(S(=O)(=O)N2CCOCC2)cc1)OCC(=O)c1ccccc1F,.,-26,4,13,2,-8,.,.,.,.
COc1ccc(NC(=O)N(C)C[C@H]2OCCCC[C@@H](C)Oc3ccc(NC(=O)c4ccccc4)cc3C(=O)N([C@H](C)CO)C[C@@H]2C)cc1,.,.,.,1,3,.,.,.,.,.
COc1ccc(C2C(C(=O)N3CCN(c4ccccn4)CC3)CC(=O)N2c2ccc(OC)cc2)cc1 (stereo not drawn),-9,-17,43,20,57*,-12,26*,46,13*,12
CC1Nc2ncnc(N3CCN(c4ccccc4)CC3)c2N(Cc2ccccc2)C1=O (stereo not drawn),.,-22,1,24,50*,-15,22*,35,7,13
SMILES,GPR7 antag,CHO parental Ca,OX1R antag-1,TAAR1 ag,TAAR1 antagonist,OX1R antag-2,TAAR1 nonsel count,TAAR1 ant conf,Ga16 nonsel ag,TAAR1 ag count
O=C(COC(=O)c1ccccc1C(F)(F)F)NC(=O)NCc1ccco1,.,-12,5,6,-36,-11,.,.,.,.
CC(C)(C)c1ccc(CC(=O)N2CCC2(C)C(=O)O)cc1 (stereo not drawn),.,.,.,4,-21,.,.,.,.,.
Cc1ccc(C(=O)Nc2onc(C)c2C#N)cc1,-4,8,17,6,-20,-2,.,.,.,.
Cc1cc(C)cc(NS(=O)(=O)c2ccc3[nH]cc(C(=O)N4CCc5ccccc54)c(=O)c3c2)c1,10,-6,64,0,12,19,.,.,.,.
COc1ccc(CN(C)CC(=O)Nc2cccc(S(=O)(=O)N3CCCC3)c2)cc1F,.,-16,5,16,64*,-11,8,6,0,-2
Cc1cc(/C=N\NC(=O)CC(=O)NC2CCCCC2)c(C)n1-c1ccc(Cl)c(Cl)c1,4,-16,0,14,56*,10,16,71*,10,31
